The source made the active and inactive calls. The rule behind the calls is not given here.
Tests used:
[1] = test system: C[C@@]1(O)[C@H](O)[C@@H](CO)O[C@H]1n1ccc(N)nc1=O; conditions: Homo sapiens; HepG2
[2] = test system: C[C@@]1(F)[C@H](O)[C@@H](CO)O[C@H]1n1ccc(N)nc1=O; conditions: Homo sapiens; HepG2
[3] = test system: Nc1ccn([C@@H]2O[C@H](CO)[C@@H](O)[C@H]2F)c(=O)n1; conditions: Homo sapiens; HepG2
[4] = test system: C[C@@H]1[C@H](O)[C@@H](CO)O[C@H]1n1ccc(N)nc1=O; conditions: Homo sapiens; HepG2
[5] = test system: Nc1ccn([C@@H]2O[C@H](CO)[C@@H](O)C2(F)F)c(=O)n1; conditions: Homo sapiens; HepG2
[6] = test system: C[C@@]1(O)[C@H](O)[C@@H](CO)O[C@H]1n1ccc(N)nc1=O; conditions: Homo sapiens; HepG2; remark: listed apart in the source
[7] = test system: C[C@@]1(F)[C@H](O)[C@@H](CO)O[C@H]1n1ccc(N)nc1=O; conditions: Homo sapiens; HepG2; remark: listed apart in the source
[8] = test system: Nc1ccn([C@@H]2O[C@H](CO)[C@@H](O)[C@H]2F)c(=O)n1; conditions: Homo sapiens; HepG2; remark: listed apart in the source
[9] = test system: C[C@@H]1[C@H](O)[C@@H](CO)O[C@H]1n1ccc(N)nc1=O; conditions: Homo sapiens; HepG2; remark: listed apart in the source
[10] = test system: Nc1ccn([C@@H]2O[C@H](CO)[C@@H](O)C2(F)F)c(=O)n1; conditions: Homo sapiens; HepG2; remark: listed apart in the source
Hepacivirus hominis [11] = assay: Inhibition of HCV NS5B RNA polymerase S282T mutant assessed as incorporation of 32P-UMP into RNA
Method in brief: (§1)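 Purified 21-aa C-terminally truncated NS5B (S282T; wild type for comparison) on minus-IRES template, run in 50 mM HEPES pH 7.5 with 1 mM MgCl2, 0.75 mM MnCl2, 2 mM DTT and [α-32P]UTP at 27°C. Natural substrate and inhibitor were both varied against fixed remaining NTPs (UTP 10 μM, others 100 μM). Product was membrane-captured and counted. Ki was obtained by fitting a competitive inhibition equation.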

Hepacivirus hominis [12] = assay: Ratio of Ki/Km of HCV NS5B RNA polymerase S282T mutant to Ki/Km of HCV NS5B RNA polymerase
Method in brief: as §1

Hepacivirus hominis [13] = assay: Ratio of Ki to Km for HCV NS5B RNA polymerase
Method in brief: (§2)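 Steady-state Ki against truncated NS5B (wild-type and S282T) on minus IRES template, 27°C, HEPES pH 7.5 with Mg2+/Mn2+/DTT and [α-32P]UTP. For ATP analog, UTP 10, GTP and CTP 100 μM, ATP and inhibitor varied. For CTP analogs, UTP 10, ATP and GTP 100 μM, CTP and inhibitor varied. Membrane-bound product counted, rates fit to competitive inhibition.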

Hepacivirus hominis [14] = assay: Inhibition of HCV NS5B RNA polymerase assessed as incorporation of 32P-UMP into RNA
Method in brief: as §2

[15] = test system: RNA-directed RNA polymerase (Hepacivirus hominis), O39930 [S282T]; assay: Ratio of Ki to Km for HCV NS5B RNA polymerase S282T mutant
Method in brief: as §1

[16] = target: T1, Uridine-cytidine kinase 1 (Homo sapiens) (UniProt Q9HA47); assay: Activity of human UCK1 expressed in Huh7 cells assessed as phosphorylation up to 3 mM by coupled enzyme assay; assay type: cell-based; conditions: Huh-7
T1 sequence (whole entry): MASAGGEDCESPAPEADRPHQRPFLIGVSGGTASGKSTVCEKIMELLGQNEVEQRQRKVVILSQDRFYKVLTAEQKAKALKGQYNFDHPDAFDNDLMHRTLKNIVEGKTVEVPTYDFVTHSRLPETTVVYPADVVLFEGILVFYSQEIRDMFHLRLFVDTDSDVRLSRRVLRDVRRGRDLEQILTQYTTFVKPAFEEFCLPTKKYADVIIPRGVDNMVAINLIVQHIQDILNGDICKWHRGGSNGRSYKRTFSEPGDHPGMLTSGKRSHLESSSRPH
Method in brief: (§3)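 His-tagged human UCK-1 cloned from Huh-7 cells, assayed at 25°C by pyruvate kinase/lactate dehydrogenase coupling, NADH oxidation at 340 nm. Buffer 64 mM Tris-HCl pH 7.5, 1 mM ATP, Mg2+, phosphoenolpyruvate. Enzyme 41 nM, or 410 nM for 2′-C-methyl cytidines. Substrate concentration varied. Steady-state parameters reported as mean ± SD.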

[17] = target: T1, Uridine-cytidine kinase 1 (Homo sapiens); assay: Activity of human UCK1 expressed in Huh7 cells assessed as phosphorylation by coupled enzyme assay; assay type: cell-based; conditions: Huh-7
Method in brief: as §3

[18] = target: T1, Uridine-cytidine kinase 1 (Homo sapiens); assay: Ratio of Kcat to Km for UCK1 activity expressed in Huh7 cells up to 3 mM; assay type: cell-based; conditions: Huh-7
Method in brief: as §3

[19] = target: T1, Uridine-cytidine kinase 1 (Homo sapiens); assay: Ratio of Kcat to Km for UCK1 activity expressed in Huh7 cells; assay type: cell-based; conditions: Huh-7
Method in brief: as §3

Hepacivirus hominis [20] = assay: Ratio of Kcat to Km for HCV NS5B RNA polymerase S282T mutant
Method in brief: (§4)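 Steady-state assay with purified 21-aa C-terminally truncated HCV NS5B (S282T) on minus-IRES RNA template. Conditions: 50 mM HEPES pH 7.5, 1 mM MgCl2, 0.75 mM MnCl2, 2 mM DTT, [α-32P]UTP tracer, 27°C. One NTP varied, other three held at saturating levels. Rates came from product time courses; products were dot-blotted on Hybond N+ and counted by scintillation.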

Hepacivirus hominis [21] = assay: Activity of HCV NS5B RNA polymerase assessed as incorporation of 32P-UMP into RNA
Method in brief: (§5)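 Recombinant C-terminal 21-aa truncated HCV NS5B on minus IRES RNA template, 50 mM HEPES pH 7.5, 1 mM MgCl2, 0.75 mM MnCl2, 2 mM DTT, [α-32P]UTP, 27°C. One NTP varied, other three fixed at saturating levels. Aliquots quenched with EDTA/NaCl/citrate, product retained on Hybond N+ membrane, counted by scintillation. Rates from time-course slopes, fit for steady-state parameters.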

Hepacivirus hominis [22] = assay: Ratio of Kcat to Km for HCV NS5B RNA polymerase
Method in brief: as §5

HepG2 [23] = assay: Ratio of Kcat to Km for NDPK activity expressed in HepG2 cells; assay type: cell-based; conditions: Homo sapiens
Method in brief: (§6)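 Human NDPK cloned from HepG2 cells, 216 nM, 37°C, with 1 mM ATP in Tris-HCl pH 7.5 coupled to pyruvate kinase/lactate dehydrogenase. NADH oxidation read at 340 nm. Diphosphate substrate concentration varied, Km and kcat as mean ± SD.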

HepG2 [24] = assay: Activity of human NDPK expressed in HepG2 cells assessed as phosphorylation by coupled enzyme assay; assay type: cell-based
Method in brief: as §6

[25] = test system: Nc1nc2c(c(=O)[nH]1)NCN2[C@@H]1O[C@H](COP(=O)(O)OP(=O)(O)OP(=O)(O)O)[C@@H](O)[C@H]1O; assay: (§7) Activity of HCV NS5B RNA polymerase S282T assessed as incorporation of 32P-UMP into RNA; conditions: Hepacivirus hominis
Method in brief: as §4

[26] = test system: O=c1ccn([C@@H]2O[C@H](COP(=O)(O)OP(=O)(O)OP(=O)(O)O)[C@@H](O)[C@H]2O)c(=O)[nH]1; assay: as §7; conditions: Hepacivirus hominis
Method in brief: as §4

[27] = test system: Nc1ncnc2c1ncn2[C@@H]1O[C@H](COP(=O)(O)OP(=O)(O)OP(=O)(O)O)[C@@H](O)[C@H]1O; assay: as §7; conditions: Hepacivirus hominis
Method in brief: as §4

[28] = test system: Nc1ccn([C@@H]2O[C@H](COP(=O)(O)OP(=O)(O)OP(=O)(O)O)[C@@H](O)[C@H]2O)c(=O)n1; assay: as §7; conditions: Hepacivirus hominis
Method in brief: as §4

[29] = target: T1, Uridine-cytidine kinase 1 (Homo sapiens); assay: Ratio of Kcat to Km for UCK1 activity expressed in Huh7 cells up to 1 mM; assay type: cell-based; conditions: Huh-7
Method in brief: as §3

[30] = target: T1, Uridine-cytidine kinase 1 (Homo sapiens); assay: Activity of human UCK1 expressed in Huh7 cells assessed as phosphorylation up to 1 mM by coupled enzyme assay; assay type: cell-based; conditions: Huh-7
Method in brief: as §3

Chain of Deoxycytidine kinase (Homo sapiens), P27707 (P27707 whole entry): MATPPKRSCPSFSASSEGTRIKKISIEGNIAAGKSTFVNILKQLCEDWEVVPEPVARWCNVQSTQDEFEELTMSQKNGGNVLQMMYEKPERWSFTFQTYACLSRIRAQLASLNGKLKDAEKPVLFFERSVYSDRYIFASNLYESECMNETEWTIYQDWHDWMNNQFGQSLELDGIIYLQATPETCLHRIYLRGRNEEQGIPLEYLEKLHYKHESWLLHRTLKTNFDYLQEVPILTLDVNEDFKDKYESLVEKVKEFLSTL

Molecule: Deoxycytidine kinase (Homo sapiens), P27707
- kcat/Km [1]: 12 M⁻¹ s⁻¹
- kcat/Km [2]: 190 M⁻¹ s⁻¹
- kcat/Km [3]: 11000 M⁻¹ s⁻¹
- kcat/Km [4]: 1000 M⁻¹ s⁻¹
- kcat/Km [5]: 27000 M⁻¹ s⁻¹
- Km [6]: 914 µM
- kcat [6]: 0.011 s⁻¹
- Km [7]: 81.2 µM
- kcat [7]: 0.016 s⁻¹
- Km [8]: 4.7 µM
- kcat [8]: 0.05 s⁻¹
- Km [9]: 46.2 µM
- kcat [9]: 0.048 s⁻¹
- Km [10]: 1.4 µM
- kcat [10]: 0.038 s⁻¹

Molecule: C[C@@]1(O)[C@H](O)[C@@H](COP(=O)(O)OP(=O)(O)OP(=O)(O)O)O[C@H]1n1ccc(N)nc1=O
- Km (Hepacivirus hominis [11]): 2.7 µM
- Ratio (Hepacivirus hominis [12]): 12
- Ki/Km (Hepacivirus hominis [13]): 0.12
- Km (Hepacivirus hominis [14]): 13.7 µM
- Ki/Km [15]: 1.4

Molecule: C[C@@]1(F)[C@H](O)[C@@H](CO)O[C@H]1n1ccc(N)nc1=O
- Activity [16]: inactive
- Activity [17]: inactive
- Activity [18]: inactive
- Activity [19]: inactive

Molecule: Nc1ccn([C@@H]2O[C@H](COP(=O)(O)OP(=O)(O)OP(=O)(O)O)[C@@H](O)[C@H]2O)c(=O)n1
- kcat/Km (Hepacivirus hominis [20]): 1.32 M⁻¹ s⁻¹
- Km (Hepacivirus hominis [21]): 13.7 µM
- kcat (Hepacivirus hominis [21]): 2.53e-05 s⁻¹
- kcat/Km (Hepacivirus hominis [22]): 1.83 M⁻¹ s⁻¹

Molecule: C[C@@]1(F)[C@H](O)[C@@H](COP(=O)(O)OP(=O)(O)O)O[C@H]1n1ccc(N)nc1=O
- kcat/Km (HepG2 [23]): 15000 M⁻¹ s⁻¹
- Km (HepG2 [24]): 1380 µM
- kcat (HepG2 [24]): 21 s⁻¹

Molecule: RNA-directed RNA polymerase (Hepacivirus hominis), O39930 S282T
- Km [25]: 5 µM
- kcat [25]: 0.000198 s⁻¹
- Km [26]: 0.18 µM
- kcat [26]: 0.000125 s⁻¹
- Km [27]: 0.26 µM
- kcat [27]: 0.000167 s⁻¹
- Km [28]: 2.7 µM
- kcat [28]: 0.000214 s⁻¹

Molecule: C[C@@]1(O)[C@H](O)[C@@H](CO)O[C@H]1n1ccc(N)nc1=O
- Activity [17]: inactive
- Activity [19]: inactive

Molecule: Nc1ncnc2c1ncn2[C@@H]1O[C@H](COP(=O)(O)OP(=O)(O)OP(=O)(O)O)[C@@H](O)[C@H]1O
- kcat/Km (Hepacivirus hominis [20]): 10.7 M⁻¹ s⁻¹
- Km (Hepacivirus hominis [21]): 2.7 µM
- kcat (Hepacivirus hominis [21]): 3.33e-05 s⁻¹
- kcat/Km (Hepacivirus hominis [22]): 12.3 M⁻¹ s⁻¹

Molecule: C[C@@]1(F)[C@H](O)[C@@H](COP(=O)(O)OP(=O)(O)OP(=O)(O)O)O[C@H]1n1ccc(N)nc1=O
- Km (Hepacivirus hominis [11]): 2.7 µM
- Ratio (Hepacivirus hominis [12]): 3
- Ki/Km (Hepacivirus hominis [13]): 0.31
- Km (Hepacivirus hominis [14]): 13.7 µM
- Ki/Km [15]: 0.93

Molecule: C[C@@]1(O)[C@H](O)[C@@H](COP(=O)(O)OP(=O)(O)OP(=O)(O)O)O[C@H]1n1cnc2c(N)ncnc21
- Km (Hepacivirus hominis [11]): 0.26 µM
- Ratio (Hepacivirus hominis [12]): 150
- Ki/Km (Hepacivirus hominis [13]): 0.56
- Km (Hepacivirus hominis [14]): 2.7 µM
- Ki/Km [15]: 84

Molecule: Nc1ccn([C@H]2C[C@H](O)[C@@H](CO)O2)c(=O)n1
- Activity [29]: inactive
- Activity [17]: inactive
- Activity [30]: inactive
- Activity [19]: inactive

Molecule: Nc1ccn([C@@H]2O[C@H](COP(=O)(O)OP(=O)(O)O)[C@@H](O)[C@H]2O)c(=O)n1
- kcat/Km (HepG2 [23]): 600000 M⁻¹ s⁻¹
- Km (HepG2 [24]): 307 µM
- kcat (HepG2 [24]): 183 s⁻¹

Molecule: O=c1ccn([C@@H]2O[C@H](COP(=O)(O)OP(=O)(O)OP(=O)(O)O)[C@@H](O)[C@H]2O)c(=O)[nH]1
- kcat/Km (Hepacivirus hominis [20]): 11.5 M⁻¹ s⁻¹
- Km (Hepacivirus hominis [21]): 0.4 µM
- kcat (Hepacivirus hominis [21]): 2.13e-05 s⁻¹
- kcat/Km (Hepacivirus hominis [22]): 53.3 M⁻¹ s⁻¹

From ChEMBL document CHEMBL1142170, “Mechanism of activation of beta-D-2'-deoxy-2'-fluoro-2'-c-methylcytidine and inhibition of hepatitis C virus NS5B RNA polymerase” (Antimicrob Agents Chemother, 2007)
